Source: PubChem BioAssay
Compounds with a hit are over-represented: about 3.7% of the library has one in this group of screens.
hERG protect = compounds protecting human hERG from proarrhythmic drug block | Q12809 | CHO-hERG, FluxOR thallium flux, dofetilide IC70 present | activation (rescue from dofetilide block), less the hit threshold, % at 10 µM | actives 0.51% (n = 310,000);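 active = activation above the mean of controls blocked by dofetilide plus 5 SD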;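 also: thallium influx through hERG after potassium depolarization seen as dye fluorescence rise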
KCNQ1 block = inhibitors of human KCNQ1 potassium channel; CHO-K1 KCNQ1, FluxOR thallium flux fluorescence; hits give high values; B-score at 10 µM; actives 1.3% (n = 310,000); AID 2642;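 active = compounds whose thallium flux B-score, printed positive for inhibition, exceeds three library SD while starting fluorescence stays within three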;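 also: channel opened by potassium depolarization with thallium stimulus after 20 min compound exposure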
KCNK9 inh = human KCNK9 channel inhibition; Q9NPC2; HEK293 KCNK9, FluxOR thallium flux fluorescence; hits give low values; B-score at 10 µM; actives 1.2% (n = 310,000); AID 488922;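 active = ratio B-score over 3 SD below the library mean, with starting fluorescence within 5 SD of its mean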;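 also: negative B-score means less thallium flux so channel inhibition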
KCNK3 inh = human KCNK3 channel inhibition, primary screen; actives 0.84% (n = 340,000); CHO-KCNK3 thallium flux, FluxOR fluorescence; hits give low values; AID 602410; B-score at 10 µM;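 active = B-score under library mean minus 4 SD, starting fluorescence ratio at most library mean plus 5 SD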;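 also: more negative B-score means stronger inhibition of thallium flux through KCNK3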
KCNQ1 act = potentiators or activators of human KCNQ1 potassium channel | B-score at 10 µM | CHO-K1 KCNQ1, thallium flux FluxOR fluorescence; hits give high values | actives 0.35% (n = 310,000) | P51787;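 active = fluorescence ratio B-score, a plate-corrected score, at least three library SD, with initial intensity B-score within 5 SD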
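Assay system: CHO-K1 cells stably expressing KCNQ1; Medium: assay buffer with matched DMSO; Also added: K+/Tl+ depolarizing stimulus; Dosing: single dose; Timing: dye 90 min, compound 20 min, room temperature; Measured by: kinetic FluxOR thallium fluorescence, 10-s 1-Hz baseline, 110-s post-stimulus read; Read-out: peak-minus-minimum fluorescence over initial fluorescence, negative-control normalized, B-scored.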
Kir21 block = Kir2.1 (mouse) channel inhibition. HEK293-Kir2.1, FluxOR thallium flux fluorescence; hits give low values. B-score at 10 µM. actives 0.85% (n = 310,000). AID 1672;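 active = fluorescence ratio B-score at or below minus 3 SD of library scores, with starting-brightness B-score within 2 SD, cut at about -4.2 in these data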;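 also: channel flux triggered by added potassium and thallium sulfate stimulus; B-score of peak minus minimum fluorescence over baseline after thallium stimulus; more negative B-score means stronger Kir2.1 block with less thallium influx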
KCNQ1 inh valid = human KCNQ1 channel inhibition, validation assay; shares compounds with KCNQ1 block; KCNQ1 cell line, FluxOR thallium flux fluorescence; inhibition, % at 10 µM; actives 93% (n = 1,600); AID 588353;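 active = primary screen active, with duplicate mean exceeding buffer control mean plus 3 SD of buffer wells, cut at about 28% in these data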;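 also: 0% = buffer control ratio and 100% = XE991 inhibitor control ratio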
CHO Tl flux = KCNQ1 inhibitor counter-screen hit in parental CHO cells | shares compounds with KCNQ1 block | parental CHO-K1, FluxOR thallium flux fluorescence ratio; hits give low values; zero means no signal rise above baseline | fluorescence ratio (Tl flux) at 10 µM | actives 21% (n = 1,600) | AID 588366;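 active = mean of duplicate thallium-flux fluorescence ratios in parental host cells more than 5 SD below the buffer control mean, cut at about 0.38 in these data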;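 also: ratio is peak minus minimum fluorescence divided by baseline fluorescence; actives read low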
KCNQ1 APC inh = blocks human KCNQ1 current in automated patch clamp; shares compounds with KCNQ1 block; KCNQ1-CHO cells; calls only at 10 µM; actives 20% (n = 490);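 active = KCNQ1 current drop exceeding 3 SD of negative control wells, seen in both duplicate runs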;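 also: steady state current during a 2 s step from -80 to +40 mV; negative values mean current inhibition and positive values mean potentiation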
KCNQ2 spec = KCNQ1 inhibitor that also blocks rat KCNQ2 channel. shares compounds with KCNQ1 block. KCNQ2 cells, FluxOR thallium flux fluorescence. inhibition, % at 10 µM. actives 71% (n = 1,600). AID 651746;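 active = mean percent inhibition of the KCNQ2 thallium signal more than 5 SD above the buffer-only control wells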;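 also: KCNQ2 expressed in CHO cells; 0% = buffer control wells and 100% = XE-991 inhibitor control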
KCNQ1-KCNE1 inh = selectivity of KCNQ1 inhibitors: inhibition of human KCNQ1/KCNE1 channel; KCNQ1/KCNE1 cells, FluxOR thallium flux fluorescence; shares compounds with KCNQ1 block; actives 77% (n = 1,600); inhibition, % at 10 µM;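 active = mean percent inhibition of duplicate wells above the buffer-only control mean plus 3 SD of those controls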;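 also: 0% = buffer only wells and 100% = XE-991 inhibitor control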
Target sequence (P51787 whole entry, looked up): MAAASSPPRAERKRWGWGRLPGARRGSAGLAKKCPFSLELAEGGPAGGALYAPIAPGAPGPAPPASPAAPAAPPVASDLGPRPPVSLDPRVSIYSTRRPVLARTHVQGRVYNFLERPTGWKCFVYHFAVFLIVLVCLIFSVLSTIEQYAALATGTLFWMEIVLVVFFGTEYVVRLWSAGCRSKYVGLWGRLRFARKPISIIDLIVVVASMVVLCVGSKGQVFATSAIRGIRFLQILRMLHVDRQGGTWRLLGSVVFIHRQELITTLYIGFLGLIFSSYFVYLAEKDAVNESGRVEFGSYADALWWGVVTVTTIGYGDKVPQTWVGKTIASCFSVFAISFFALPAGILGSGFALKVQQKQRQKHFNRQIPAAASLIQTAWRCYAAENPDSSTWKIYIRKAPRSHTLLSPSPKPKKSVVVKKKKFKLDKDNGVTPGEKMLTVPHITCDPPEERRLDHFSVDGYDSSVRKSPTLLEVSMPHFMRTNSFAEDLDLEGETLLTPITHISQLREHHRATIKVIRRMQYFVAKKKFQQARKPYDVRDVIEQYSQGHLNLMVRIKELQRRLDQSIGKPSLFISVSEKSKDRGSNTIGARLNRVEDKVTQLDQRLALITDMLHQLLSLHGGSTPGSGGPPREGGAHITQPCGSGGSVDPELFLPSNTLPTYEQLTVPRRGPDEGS
KCNK9 block conf = human KCNK9 inhibitor confirmation | HEK293 KCNK9 cells, FluxOR thallium flux fluorescence | shares compounds with KCNK9 inh | actives 43% (n = 4,900) | inhibition, % at 10 µM;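 active = thallium signal inhibited by more than 5 SD of the compound-free buffer control wells, on both duplicate plates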;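 also: 0% = assay buffer control wells without compound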
Kir21 sel = tests whether KCNK9 modulators also affect mouse Kir2.1 | shares compounds with KCNK9 inh | Kir2.1 cells, FluxOR thallium flux fluorescence | inhibition, % at 10 µM | actives 4% (n = 4,900) | AID 492993;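 active = thallium signal drop more than 5 SD beyond the mean of the no-compound control wells, seen in both duplicate plates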;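 also: signal is fluorescence rise after thallium addition divided by baseline fluorescence; plate controls were assay buffer only for no effect and full block by chlorpromazine control for full effect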
KCNK9 uninduced = second check of KCNK9 modulator effects in non-induced HEK293 cells; shares compounds with KCNK9 inh; FluxOR thallium flux; inhibition, % at 10 µM; actives 40% (n = 4,900);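 active = thallium signal drop beyond 5 SD of the untreated control mean, on both duplicate plates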;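 also: plate controls were buffer only IC0 wells for no effect and SID17386958 at its maximal inhibitory level for full effect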
KCNK3 confirm = confirmation of human KCNK3 two-pore domain potassium channel inhibitors. shares compounds with KCNK3 inh. CHO-KCNK3 thallium flux, FluxOR fluorescence; 0% buffer, 100% carvedilol maximal block. ratio percent of control, % at 10 µM. actives 99% (n = 2,400). AID 651638;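 active = ratio percent of control, averaged over triplicates, above buffer control mean plus 5 SD, cut at about 64% in these data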;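 also: ratio is the fluorescence rise from min to max over baseline after thallium stimulus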
KCNK3 noninduced = activity in cells without induced KCNK3 expression | shares compounds with KCNK3 inh | non-induced KCNK3 parental cells, FluxOR thallium flux; hits give low values | thallium flux ratio (lower = more inhibition) at 10 µM | actives 40% (n = 2,400);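 active = thallium flux ratio, averaged over three wells, more than 5 SD below the buffer control mean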;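 also: host cells are CHO cells without KCNK3 induction; ratio is peak minus trough fluorescence over baseline then normalized to buffer controls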
Starred values were filed as active, the others as inactive; i = inactive; · = no result given; + = active, no number.

SMILES	hERG protect	KCNQ1 block	KCNK9 inh	KCNK3 inh	KCNQ1 act	Kir21 block	KCNQ1 inh valid	CHO Tl flux	KCNQ2 spec	KCNQ1-KCNE1 inh	KCNK3 confirm	KCNK3 noninduced	others
Cc1ccc(Nc2nc(NCCO)c3ccccc3n2)cc1C	-20	7*	i	-12*	i	-6.9*	102*	0.39	66%*	84%*	128*	i	KCNQ1 APC inh=i
O=C(O)c1ccc(N/N=C/c2ccc(-c3ccc(Cl)cc3Cl)o2)cc1	-10	i	i	i	i	1.3	·	·	·	·	·	·	KCNK9 block conf=i;Kir21 sel=i;KCNK9 uninduced=i
Oc1c(Br)cc(Br)c(/C=N/n2c(-c3ccccc3)n[nH]c2=S)c1Br	-6	7*	i	i	i	1.8	83*	0.45	i	i	·	·	KCNK9 block conf=i;Kir21 sel=i;KCNK9 uninduced=i
Cc1ccc(C)c(N2CCN(C(=O)C(Cc3ccccc3)n3cccc3)CC2)c1 (stereo not drawn)	-13	14*	-13*	i	i	1	116*	0.36*	103%*	166%*	·	·	KCNK9 block conf=58%*;Kir21 sel=i;KCNK9 uninduced=40%*
CC1(C)C2C(Cl)(Cl)C2(C)c2ccccc2N1C=O (stereo not drawn)	-1	i	i	i	i	0.31	·	·	·	·	·	·
CC1(C)Cc2c(C#N)c(N3CCN(C(=O)c4ccccc4)CC3)nc(Cc3ccccc3)c2CO1	-9	10*	i	i	i	1.6	106*	0.4	111%*	128%*	·	·	KCNQ1 APC inh=i;KCNK9 block conf=i;Kir21 sel=i;KCNK9 uninduced=i
Cc1nc(-c2cccc(NC(=O)c3cccs3)c2)cs1	-16	i	i	i	i	-0.63	·	·	·	·	·	·
CC(C)c1ccc(NC(=O)CN2C(=O)NC3(CCCC3)C2=O)cc1	-6	i	i	i	i	1.2	·	·	·	·	·	·
Clc1ccc(Oc2nc(N3CCOCC3)nc(N3CCOCC3)n2)c(C2CCCCC2)c1	-12	6*	i	i	i	-2.4	98*	0.37*	105%*	91%*	·	·	KCNK9 block conf=i;Kir21 sel=i;KCNK9 uninduced=i
CCOC(=O)CSc1nc(N)c(C#N)c(-c2cccs2)c1C#N	-2	i	i	i	i	1.4	·	·	·	·	·	·
CN(C1=C(NC(=O)c2ccccc2)C(=O)c2ccccc2C1=O)C1CCS(=O)(=O)C1 (stereo not drawn)	-1	i	i	i	i	0.09	·	·	·	·	·	·
O=C(CSc1nc2ccccc2nc1N1CCCCC1)Nc1ccc(F)cc1	-9	13*	-6.9*	-9.8*	i	0.13	108*	0.41	97%*	158%*	137*	0.12*	KCNQ1 APC inh=i
Cc1c(C(=O)Nc2cccc(Cl)c2)c2ccccn2c1CCc1ccncc1	-11	9*	i	-10*	i	-1.9	159*	0.36*	123%*	+	134*	0.12*
O=C(CCCc1ccccc1)NCCc1ccc(F)cc1	-7	i	i	i	i	-2.5	·	·	·	·	·	·
CC(C)(C)OC(=O)N[C@@H](Cc1ccccc1)c1nnc(S(=O)(=O)Cc2cccc(F)c2)o1	-11	i	i	·	i	0.63	·	·	·	·	·	·
COc1cccc(-c2cc3nc4c(c(NCC(C)(C)CN(C)C)n3n2)CCCC4)c1	-10	9*	i	-10*	i	0.8	86*	0.45	95%*	116%*	120*	i
N#CCC(=O)Nc1ccc(C(=O)OCC(=O)Nc2ccccc2Sc2ccccc2)cc1	-5	6*	-9.1*	i	i	2.2	99*	0.43	91%*	153%*	·	·	KCNQ1 APC inh=+;KCNK9 block conf=50%*;Kir21 sel=i;KCNK9 uninduced=34%*
O=C(Nc1ccncc1)c1ccc(Cl)c(S(=O)(=O)N2CCc3ccccc32)c1	-28	10*	i	-10*	i	-0.83	134*	0.29*	94%*	134%*	136*	0.16*
CC(C)Oc1cccc(C(=O)C2CCCN(Cc3cccn3-c3ccccn3)C2)c1 (stereo not drawn)	-19	8*	i	i	i	-2.9	52*	0.47	76%*	i	·	·	KCNK9 block conf=i;Kir21 sel=i;KCNK9 uninduced=i
Cc1cc(C)nc(N/N=C/c2ccccc2Cl)n1	-8	i	i	i	i	0.82	·	·	·	·	·	·
CC1CCCCN1S(=O)(=O)c1ccc(NC(=O)c2cccs2)cc1 (stereo not drawn)	-12	i	-8.7*	i	i	-1.5	·	·	·	·	88*	i	KCNK9 block conf=41%*;Kir21 sel=i;KCNK9 uninduced=i
O=C(C(Cc1ccccc1)n1cccc1)N1CCN(c2cccc(Cl)c2)CC1 (stereo not drawn)	-6	8*	i	-9.2*	i	-2	116*	0.33*	117%*	158%*	98*	0.14*
Cc1cccc(NC(=O)c2nc[nH]c2C(=O)N[C@@H](C)C(=O)OC(C)(C)C)c1	-3	i	i	i	i	-1.4	·	·	·	·	·	·
COc1cccc(C(=O)Nc2cccc(-c3ccccc3)c2)c1	-2	9*	i	-12*	i	-1.6	148*	0.44	99%*	+	113*	i	KCNQ1 APC inh=i
